Only some compounds are listed: those with a hit (about 4.5% of all), similar ones and a draw of the others.
TAAR1 ag: human TAAR1 agonists, primary screen, Fluo-8 calcium fluorescence, CHO RD-HGA16 cells; Trace amine-associated receptor 1 (Homo sapiens), Q96RJ0; vehicle wells 0%, saturating PEA agonist 100%; activation, % at 3 µM; 0.99% of 360,000 active; AID 624467, 2012;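 active = activation above the mean activation of all test compounds in the run plus 3 SD, cut at about 38% in these data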
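System: CHO-derived RD-HGA16 cells with stable Gα16 and human TAAR1. Times: 17-24 h plating, Fluo-8 75 min 37 °C, 30 min RT. Measured by: calcium-sensitive Fluo-8 signal, excitation 470-495, emission 515-575 nm. Read-out basis: % activation relative to PEA EC100 response. Control set: DMSO and PEA EC100. Repeats: no replicates (n 1).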
CHO parental Ca: ATP-evoked calcium signal inhibitors, parental CHO, primary screen, counter-screen for OX1R antagonist project, cell-based, fluorescence, Fluo-8 calcium dye; parental CHO-K1, ATP-induced calcium, Fluo-8 fluorescence; 0.63% of 330,000 active; inhibition, % at 5.6 µM;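 active = inhibition above that plate's mean sample inhibition plus 3 SD, cut at about 26% in these data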;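 also: 0% = ATP-challenged DMSO wells and 100% = DMSO wells without ATP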
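Test system: parental CHO cells; detection: calcium-sensitive Fluo-8 fluorescence; evaluation: percent inhibition of calcium signal; also added: ATP as calcium-mobilizing challenge; repeats: one well per compound; control set: ATP-challenged DMSO wells low, unchallenged DMSO wells high; compound: single nominal dose of 5.6 µM per compound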
GPR7 antag: GPR7 receptor antagonists, primary screen, cell-based, fluorescence, single concentration. AID 1861, 2009. 1.1% of 290,000 active. inhibition, % at 4.4 µM. Neuropeptides B/W receptor type 1 (Homo sapiens), P48145. GPR7-expressing cells, fluorescence antagonist assay; in the data active = inhibition above about 16%, passing the limit was not always enough;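 also: cells stimulated with the agonist NPW; 0% = agonist with vehicle and 100% = vehicle without agonist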
OX1R antag-1: OX1R (HCRTR1) antagonists, primary screen, fluorescence, CHO/OX1R cells, Fluo-8 calcium, orexin A. AID 434989, 2010. Orexin/Hypocretin receptor type 1 (Homo sapiens), O43613. 0.43% of 330,000 active. inhibition, % at 5 µM. Fluo-8 calcium fluorescence;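 active = inhibition above its plate's threshold, mean inhibition of all tested compounds on the plate plus 3 SD, cut at about 37% in these data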;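 also: 0% = orexin A challenge wells and 100% = SB-334867-A antagonist wells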
Target sequence (O43613 whole entry, looked up): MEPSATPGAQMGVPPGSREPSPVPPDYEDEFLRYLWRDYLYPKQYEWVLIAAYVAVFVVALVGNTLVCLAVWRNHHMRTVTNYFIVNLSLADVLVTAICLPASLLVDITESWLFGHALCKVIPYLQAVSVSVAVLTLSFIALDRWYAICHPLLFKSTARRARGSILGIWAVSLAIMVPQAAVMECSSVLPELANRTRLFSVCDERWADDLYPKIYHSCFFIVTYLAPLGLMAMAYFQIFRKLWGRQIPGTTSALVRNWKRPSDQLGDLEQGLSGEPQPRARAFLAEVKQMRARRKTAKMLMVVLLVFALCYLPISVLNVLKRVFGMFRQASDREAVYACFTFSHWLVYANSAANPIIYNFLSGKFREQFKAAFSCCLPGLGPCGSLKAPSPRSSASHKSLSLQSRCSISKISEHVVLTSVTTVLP
OX1R antag-2: antagonists of human orexin 1 receptor (OX1R); AID 485270, 2010; 1.8% of 330,000 active; OX1R-expressing cells, FRET antagonist read-out; inhibition, % at 6.6 µM; in the data active = inhibition mostly above about 38%, no sharp cut-off; inactive = mostly below about 40%;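 also: 0% = agonist challenge alone and 100% = reference antagonist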
TAAR1 antag: human TAAR1 antagonists, primary screen, Fluo-8 calcium fluorescence, CHO RD-HGA16 cells | antagonist | inhibition, % at 3 µM | Trace amine-associated receptor 1 (Homo sapiens), Q96RJ0 | 1.5% of 360,000 active;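 active = inhibition above a per-plate cutoff, the mean inhibition of test compounds on that plate plus 3 SD, cut at about 49% in these data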;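 also: 0% = DMSO plus EC80 beta-PEA response and 100% = DMSO alone without agonist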
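Assay system: CHO-derived RD-HGA16 cells stably expressing human TAAR1 plus Gα16. Timing: 140 s kinetic read after compound, 140 s after agonist. Technique: kinetic Fluo-8 calcium fluorescence measurement. Measure: % inhibition of agonist calcium response.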
* = called active by the depositor.

`Cc1ccc(CN2C(=O)C(=O)c3cc(C)ccc32)cc1` gave TAAR1 ag 4.8, CHO parental Ca -11.2, OX1R antag-1 7.6, OX1R antag-2 -0.1 and TAAR1 antag 32.7.
Screening COCCNC(=O)C1CC(c2ccc([N+](=O)[O-])cc2)=NO1 (centres undefined) returned TAAR1 ag 11.5, CHO parental Ca -4.2, GPR7 antag -11.4, OX1R antag-1 -0.8, OX1R antag-2 68.5* and TAAR1 antag 6.6.
Screening O=C(OCc1cc(=O)n2c(n1)sc1ccccc12)c1ccc(O)cc1O returned TAAR1 ag 0.5, CHO parental Ca -16.9, GPR7 antag -2.5, OX1R antag-1 -1.7, OX1R antag-2 63.1* and TAAR1 antag -7.8.
Cc1nn(-c2ccccc2)c(Cl)c1CN(C(=O)CCl)c1cccc2ccccc12 was read as TAAR1 ag 11.2, CHO parental Ca -12.4, GPR7 antag 32.1*, OX1R antag-1 -18.8, OX1R antag-2 23.2 and TAAR1 antag 50.5*.
Fc1ccc(-c2ccc(Nc3cccc(F)c3)nn2)cc1 was read as TAAR1 ag 0.8, CHO parental Ca 43.6*, GPR7 antag -2.8, OX1R antag-1 -0.2, OX1R antag-2 13.0 and TAAR1 antag 29.9.
Screening O=C(c1cc(COc2ccc3ncccc3c2)on1)N1CCC(O)CC1 returned TAAR1 ag 6.2, CHO parental Ca 19.3, GPR7 antag -12.7, OX1R antag-1 -2.3, OX1R antag-2 14.9 and TAAR1 antag 10.7.
CN(CC(=O)Nc1ccc(F)cc1)C(=O)c1cn(-c2ccccc2)nc1-c1cccs1 was read as TAAR1 ag 16.5, CHO parental Ca -15.8, OX1R antag-1 -11.2, OX1R antag-2 7.7 and TAAR1 antag 51.0*.
`Cc1cc(C)n2nc(Nc3ccccc3)cc2n1` gave TAAR1 ag -0.5, CHO parental Ca -19.7, GPR7 antag -3.2, OX1R antag-1 -1.6, OX1R antag-2 48.7* and TAAR1 antag -10.3.
`O=C(Nc1cccc([N+](=O)[O-])c1)c1cnccn1` gave TAAR1 ag 1.6, CHO parental Ca -5.5, GPR7 antag -6.4, OX1R antag-1 -6.8, OX1R antag-2 45.4 and TAAR1 antag -5.2.
For NC(=O)c1c(N)[nH]c(C(=O)c2ccccc2)c1-c1ccccc1Br the results were TAAR1 ag 5.4 and TAAR1 antag -3.0.
Screening CC#CC(=O)N1CCC(n2nccc2NC(=O)CCc2ccccc2)CC1 returned TAAR1 ag 2.6 and TAAR1 antag -22.9.
`CCN(c1ccccc1)S(=O)(=O)c1ccc(Cl)c(NC(=O)CNCc2ccccc2OC)c1` gave TAAR1 ag 4.6, CHO parental Ca -20.6, OX1R antag-1 4.2, OX1R antag-2 17.2 and TAAR1 antag 55.5*.
CN(C)C(=O)C1CCC(=O)N1Cc1cccs1 (centres undefined) was read as TAAR1 ag 2.7, CHO parental Ca 6.1, GPR7 antag 16.2*, OX1R antag-1 -14.3, OX1R antag-2 9.0 and TAAR1 antag 0.0.
Screening CCc1noc(C)c1C(=O)NCCN1C(=O)S/C(=C\c2ccc(OC)cc2)C1=O returned TAAR1 ag 3.1, CHO parental Ca 23.0, OX1R antag-1 -3.3, OX1R antag-2 58.1* and TAAR1 antag 8.4.
`CC1C=CCC2C(=O)N(c3cccc(C(=O)Nc4ccc(Br)cc4)c3)C(=O)C12` (centres undefined) gave TAAR1 ag 3.7, CHO parental Ca -13.8, GPR7 antag 2.3, OX1R antag-1 -6.3, OX1R antag-2 21.8 and TAAR1 antag 49.8*.
CCOc1ccc(-c2ccc(C3=CC(=O)C[C@H](c4ccc(F)cc4)C3)cc2)cc1 was read as TAAR1 ag 0.7 and TAAR1 antag -10.8.
For C#Cc1ccccc1OCCCN1CCC(C(O)(c2ccccc2)c2ccccc2)CC1 the results were TAAR1 ag 39.5* and TAAR1 antag 50.5*.
Screening COC(=O)[C@]12C[C@H](CC(=O)NCc3cccs3)C(=O)N(Cc3ccc4c(c3)OCO4)C1=C[C@H](C(C)(C)C)O[C@@H]2C returned TAAR1 ag 1.2 and TAAR1 antag -40.8.
Screening COc1ccc(CCNC(=O)CSc2ccc(-c3cccs3)nn2)cc1 returned TAAR1 ag 0.6, CHO parental Ca -11.8, GPR7 antag -1.6, OX1R antag-1 -0.1, OX1R antag-2 40.9* and TAAR1 antag -12.0.
For Oc1c(Br)cc(Br)cc1C=NCc1ccccc1 the results were TAAR1 ag 9.2, CHO parental Ca 13.5, GPR7 antag 0.5, OX1R antag-1 -20.0, OX1R antag-2 -12.9 and TAAR1 antag 18.9.
Nc1[nH]c(C(=O)c2ccc(Br)cc2)c(-c2ccncc2)c1C(=O)NCCc1c[nH]c2ccccc12 was read as TAAR1 ag 8.2 and TAAR1 antag 37.6.
`Cc1ccc(-n2c3nc(=O)n(C)c(=O)c-3cc3ccccc32)cc1` gave TAAR1 ag -0.6, CHO parental Ca -17.6, GPR7 antag -4.5, OX1R antag-1 -9.8, OX1R antag-2 49.5* and TAAR1 antag -21.9.
Screening O=C(C[C@H]1CC[C@H]2[C@@H](COC[C@@H](O)CN2S(=O)(=O)c2ccccc2)O1)N[C@@H]1CCN(Cc2ccccc2)C1 returned TAAR1 ag -0.4 and TAAR1 antag -8.0.
COc1ccc2c(c1)c(-c1csc(N)n1)c(C)n2C was read as TAAR1 ag -1.3, CHO parental Ca -5.4, GPR7 antag 5.5, OX1R antag-1 1.1, OX1R antag-2 46.2* and TAAR1 antag 9.8.
`CN(C)C(=O)c1cccc(-c2cccc(-c3nc(C(=O)NCc4ccccc4)cc4c3[C@@H](CCO)N(S(=O)C(C)(C)C)C4)c2)c1` (some centres undefined) gave TAAR1 ag 9.4 and TAAR1 antag 61.3*.
